Published values from different studies.
Target: Receptor-interacting serine/threonine-protein kinase 1 (RIPK1, Homo sapiens, UniProt Q13546)
One construct used (Q13546 1-671): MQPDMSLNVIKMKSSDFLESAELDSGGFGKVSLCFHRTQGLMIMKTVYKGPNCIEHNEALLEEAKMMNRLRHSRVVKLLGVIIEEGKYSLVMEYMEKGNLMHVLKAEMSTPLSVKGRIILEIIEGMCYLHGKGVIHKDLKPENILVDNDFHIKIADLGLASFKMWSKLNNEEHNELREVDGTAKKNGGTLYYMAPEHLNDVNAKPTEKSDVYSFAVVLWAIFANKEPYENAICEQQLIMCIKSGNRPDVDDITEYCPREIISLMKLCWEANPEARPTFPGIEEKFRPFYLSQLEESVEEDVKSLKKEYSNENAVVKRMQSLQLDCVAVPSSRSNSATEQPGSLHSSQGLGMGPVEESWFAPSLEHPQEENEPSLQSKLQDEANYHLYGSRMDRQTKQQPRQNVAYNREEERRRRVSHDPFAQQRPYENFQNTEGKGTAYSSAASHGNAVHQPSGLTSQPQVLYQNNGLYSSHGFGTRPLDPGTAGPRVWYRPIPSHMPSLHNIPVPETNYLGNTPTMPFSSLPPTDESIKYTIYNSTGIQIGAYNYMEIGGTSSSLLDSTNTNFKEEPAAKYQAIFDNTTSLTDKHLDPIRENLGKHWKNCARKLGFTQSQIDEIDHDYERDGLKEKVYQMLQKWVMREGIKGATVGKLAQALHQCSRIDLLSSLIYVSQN

CNCc1ccccc1-c1csc([C@@H](C)Nc2nc(C)nc3cc(OC)c(OC)cc23)c1
remaining binding (cell-free assay; competition with immobilised ligand; 1 µM): 97%

N[C@@H]1CCN(c2nccc(-c3cnn4ncccc34)n2)C1
remaining binding (binding; 1 µM): 100%

CNC(=O)[C@@H]1CC[C@@H](n2c(-c3ccc4cnccc4c3)nc3ccc(C(=O)NCc4cccc(C(N)=O)c4)cc32)C1
remaining binding (binding; competition with immobilised ligand; 1 µM): 100%

O=C(NCCCN1CCOCC1)c1ccc(Nc2nccc(-c3cc4ccccc4s3)n2)cc1
remaining binding (binding; competition with immobilised ligand; 1 µM): 65%

O=C(N1CCS(=O)(=O)CC1)N1C[C@H](c2ccc(OC(F)(F)F)cc2)C[C@H](c2nc(C3CC3)no2)C1
remaining binding (cell-free assay; competition with immobilised ligand; 1 µM): 100%

Nc1ncc2c(n1)-c1c([nH]c3ccc(C#CC4CC4)cc13)CCCC2
remaining binding (binding; competition with immobilised ligand; 1 µM): 100%

CN(CCCC(F)(F)F)c1nccc(-c2cnn3ncccc23)n1
remaining binding (binding; 1 µM): 97%

O=C(c1ccc(Nc2nccc(-c3cc4ccccc4s3)n2)cc1)N1CCC(N2CCCC2)CC1
remaining binding (binding; competition with immobilised ligand; 1 µM): 23%

O=C(Nc1c[nH]nc1C(=O)NC1CCNCC1)c1cc(F)cc(F)c1
remaining binding (binding; competition with immobilised ligand; 1 µM): 100%

CN(C)c1nccc(-c2cnn3ncccc23)n1
remaining binding (binding; 1 µM): 98%

COc1cnc(Nc2cccc(S(N)(=O)=O)c2)nc1N1CCN(c2ccccc2)C(=O)C1
remaining binding (binding; competition with immobilised ligand; 1 µM): 100%

CCCOc1ccc([C@@H]2[C@@H](C(=O)O)[C@H](c3ccc4c(c3)OCO4)CN2CC(=O)Nc2c(CC)cccc2CC)cc1
remaining binding (cell-free assay; competition with immobilised ligand; 1 µM): 55%

O=C(c1ccc(Nc2ncc(Cl)c(-c3cc4ccccc4s3)n2)cc1)N1CCC(N2CCCC2)CC1
remaining binding (binding; competition with immobilised ligand; 1 µM): 2.5%

CCC(=O)N[C@H]1CC[C@@H](C(=O)N(C)c2ccc(-c3nc4ccccc4o3)cc2)C1
remaining binding (cell-free assay; competition with immobilised ligand; 1 µM): 100%

COc1ccnn2ncc(-c3ccnc(N(C)C)n3)c12
remaining binding (binding; 1 µM): 96%

CN(C)c1ncnc(-c2ccc3nc(Nc4cc(CN5CCN(C(=O)CC(F)(F)F)CC5)ccn4)[nH]c3c2)c1Cl
remaining binding (cell-free assay; competition with immobilised ligand; 1 µM): 93%

CN(c1nccc(-c2cnn3ncccc23)n1)C1CC1
remaining binding (binding; 1 µM): 100%

COc1cc(-c2cn(C3CCc4c(F)cccc4N(CC(F)(F)F)C3=O)nn2)ccc1-n1cnc(C)c1 (stereo not shown)
remaining binding (cell-free assay; competition with immobilised ligand; 1 µM): 100%

FC(F)(F)Oc1cccc(-c2cnc3ccc(-c4ccncc4)nn23)c1
remaining binding (binding; competition with immobilised ligand; 5 µM): 81%
